Assay results: ChEMBL document CHEMBL1148817, “Synthesis and radioligand binding studies of bis-isoquinolinium derivatives as small conductance Ca(2+)-activated K(+) channel blockers” (J Med Chem, 2007)

How the values were obtained:
[1] = target: Small conductance calcium-activated potassium channel (Rattus norvegicus) (UniProt P70604+P70606+P70605); experiment: Displacement of [125I]apamin from SK channel in Wistar rat cortex at 10 uM
[2] = target: T1, Small conductance calcium-activated potassium channel (Rattus norvegicus, UniProt P70604+P70606+P70605); experiment: Displacement of [125I]apamin from SK channel in Wistar rat cortex
Summary of the method: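 Rat cortex synaptosomes (0.2 mg protein/mL) incubated 1 h at 0 °C with 10 pM 125I-apamin and eight drug concentrations (10-4.5 to 10^-8 M) in 10 mM Tris-HCl pH 7.5, 5.4 mM KCl, 0.1% BSA. Nonspecific binding defined with 0.1 µM unlabeled apamin. Filtration on PEI-coated GF/C filters, scintillation counting, curve fitting.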

[3] = target: T1, Small conductance calcium-activated potassium channel; experiment: Blockade of SK channel in Wistar rat brain assessed as inhibition of apamin-sensitive after-hyperpolarisation
Summary of the method: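 Apamin-sensitive AHP area (mV s) measured as percent reduction, normalized to block by 300 nM apamin; four sweeps averaged. IC50 from Hill equation fit; mean ± SD, n = 3.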

`COc1cc2cc[n+](C)c(Cc3ccc(Cc4c5c(OC)c(OC)c(OC)cc5cc[n+]4C)cc3)c2c(OC)c1OC.[I-].[I-]` gave an Activity [1] of over 58% and a Ki [2] of 280 nM.
Molecule `C[n+]1ccc2ccccc2c1Cc1cccc(Cc2c3ccccc3cc[n+]2C)c1.[I-].[I-]` has an Activity [1] of over 58% and a Ki [2] of 132 nM.
Molecule `C[n+]1ccc2ccccc2c1CCCCc1c2ccccc2cc[n+]1C.[I-].[I-]` has an Activity [1] of over 58% and a Ki [2] of 1962 nM.
`COc1cc2cc[n+](C)c(CCCCCc3c4cc(OC)c(OC)cc4cc[n+]3C)c2cc1OC.[I-].[I-]` was tested, and the Activity [1] was over 58% and the Ki [2] was 150 nM.
`C[n+]1ccc2ccccc2c1CCCc1c2ccccc2cc[n+]1C.[I-].[I-]` was tested, and the Activity [1] was over 58% and the Ki [2] was 1687 nM.
Molecule `COc1cc2cc[n+](C)c(CCCCc3c4cc(OC)c(OC)cc4cc[n+]3C)c2cc1OC.[I-].[I-]` has an Activity [1] of over 58% and a Ki [2] of 164 nM.
`COc1cc2cc[n+](C)c(Cc3ccccc3Cc3c4c(OC)c(OC)c(OC)cc4cc[n+]3C)c2c(OC)c1OC.[I-].[I-]` showed an Activity [1] of over 58%, a Ki [2] of 35 nM and an IC50 [3] of 4100 nM.
`COc1cc2cc[n+](C)c(CCCCc3c4c(OC)c(OC)c(OC)cc4cc[n+]3C)c2c(OC)c1OC.[I-].[I-]` was tested, and the Activity [1] was over 58%, the Ki [2] was 42 nM and the IC50 [3] was 4400 nM.
Molecule `COc1cc2cc[n+](C)c(Cc3cccc(Cc4c5c(OC)c(OC)c(OC)cc5cc[n+]4C)c3)c2c(OC)c1OC.[I-].[I-]` has an Activity [1] of over 58%, a Ki [2] of 23 nM and an IC50 [3] of 2400 nM.
`COc1cc2cc[n+](C)c(CCCc3c4c(OC)c(OC)c(OC)cc4cc[n+]3C)c2c(OC)c1OC.[I-].[I-]` showed an Activity [1] of over 58% and a Ki [2] of 90 nM.
`COc1cc2cc[n+](C)c(Cc3ccc(Cc4c5cc(OC)c(OC)cc5cc[n+]4C)cc3)c2cc1OC.[I-].[I-]` gave an Activity [1] of over 58% and a Ki [2] of 163 nM.
`C[n+]1ccc2ccccc2c1CCCCCc1c2ccccc2cc[n+]1C.[I-].[I-]` gave an Activity [1] of over 58% and a Ki [2] of 1465 nM.
Work on `C[n+]1ccc2ccccc2c1Cc1ccc(Cc2c3ccccc3cc[n+]2C)cc1.[I-].[I-]` yielded an Activity [1] of over 58% and a Ki [2] of 1103 nM.
`COc1cc2cc[n+](C)c(CCCc3c4cc(OC)c(OC)cc4cc[n+]3C)c2cc1OC.[I-].[I-]` showed an Activity [1] of over 58% and a Ki [2] of 196 nM.
Molecule `COc1cc2cc[n+](C)c(Cc3ccccc3Cc3c4cc(OC)c(OC)cc4cc[n+]3C)c2cc1OC.[I-].[I-]` has an Activity [1] of over 58%, a Ki [2] of 33 nM and an IC50 [3] of 3800 nM.
Molecule `Cc1cc(N)c2ccccc2[n+]1CCCCCCCCCC[n+]1c(C)cc(N)c2ccccc21.[Cl-].[Cl-]` [DEQUALINIUM CHLORIDE] has an Activity [1] of over 58% and a Ki [2] of 221 nM.
`COc1ccc(C[C@H]2c3cc(OC)c(OC)cc3CC[N+]2(C)C)cc1OC.[I-]` [LAUDANOSINE METHIODIDE] showed an Activity [1] of over 58% and an IC50 [3] of 15000 nM.
`COc1cc2cc[n+](C)c(Cc3cccc(Cc4c5cc(OC)c(OC)cc5cc[n+]4C)c3)c2cc1OC.[I-].[I-]` showed an Activity [1] of over 58% and a Ki [2] of 106 nM.
In the case of `C[n+]1ccc2ccccc2c1Cc1ccccc1Cc1c2ccccc2cc[n+]1C.[I-].[I-]`, the Activity [1] is reported as over 58% and the Ki [2] is reported as 438 nM.
